SMILES strings stand for the structures. Some results are limits rather than exact numbers.

Data set [1] concerns BV-2. Nature of the data set: Antiinflammatory activity in mouse BV2 cells assessed as effect on LPS-stimulated nitrite accumulation after 24 hrs by Griess reagent method. Format: functional, cell-based. Particulars: BV-2, 24 h. The method, boiled down: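 Nitrite, the stable NO oxidation product, measured in culture supernatant by Griess reaction: 50 µL supernatant mixed with equal volume of reagent (1% sulfanilamide, 0.1% N-1-naphthylethylenediamine dihydrochloride in 5% phosphoric acid). Absorbance at 540 nm read after 10 min. Sodium nitrite standard used for quantitation. L-NMMA served as positive control. IC50 values reported.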
Background: Griess reagent forms a coloured azo dye with nitrite.

Data set [2] relates to HCT-15. In words: Cytotoxicity against human HCT15 cells by SRB assay. The format is functional, cell-based.
For data set [3], the system named is SK-OV-3. In words: Cytotoxicity against human SKOV3 cells by SRB assay. Format: functional, cell-based. Background: Sulforhodamine B stains cellular protein and so reports cell mass.
Data set [4] relates to SK-MEL-2. In words: Cytotoxicity against human SK-MEL-2 cells by SRB assay. The format is functional, cell-based.
For data set [5], the system named is A549. Nature of the data set: Cytotoxicity against human A549 cells by SRB assay. Format: functional, cell-based.
Data set [6] in a line: Cytotoxicity against mouse BV2 cells by MTT assay. Format: cell-based. Particulars: bv-2. The method, boiled down:
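Viability of the same cultures determined by MTT (3-[4,5-dimethylthiazol-2-yl]-2,5-diphenyltetrazolium bromide) assay.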
Background: Formazan colour is commonly taken as a measure of viable cells.

As a reminder, the IC50 is the concentration that gives 50% inhibition. As for `COc1cc(-c2ccccc2O)cc(OC)c1OC`, the IC50 in data set [1] is 50.6 µM; in data set [2], > 10 µM; in data set [3], > 10 µM; in data set [4] it was > 10 µM; in data set [5], > 10 µM.
Consider `COc1cc(OC)cc(-c2ccccc2O)c1`, for which the IC50 in data set [1] was 32.1 µM; in data set [2], > 10 µM; in data set [3] it was > 10 µM; in data set [4] it was > 10 µM; in data set [5], > 10 µM.
Take `COc1cc(-c2ccccc2)cc(O)c1O`: the IC50 in data set [2], in data set [3], in data set [4] and in data set [5] was > 10 µM in each case.
With `COc1cc(-c2ccccc2O)cc(OC)c1O`, the IC50 in data set [2], in data set [3], in data set [4] and in data set [5] was > 10 µM each time.
Consider `COc1cc2c(oc3cc(O)ccc32)c(OC)c1O`, for which the IC50 in data set [2], in data set [3], in data set [4] and in data set [5] was > 10 µM in each case.
In the case of `COc1cc2c(oc3cccc(O)c32)c(OC)c1O`, the IC50 in data set [2], in data set [3], in data set [4] and in data set [5] was > 10 µM each time.
As to `COc1ccc2c(oc3c(OC)c(OC)c(O)cc32)c1O`, the IC50 was 33 µM in data set [1]; > 10 µM in data set [2]; > 10 µM in data set [3]; > 10 µM in data set [4]; > 10 µM in data set [5].
Take `COc1cc(OC)cc(-c2ccc(O)cc2)c1`: the IC50 in data set [2], in data set [3], in data set [4] and in data set [5] was > 10 µM in each case.
On to `COc1cc(O)cc(-c2ccccc2)c1`, for which the IC50 in data set [2], in data set [3], in data set [4] and in data set [5] was > 10 µM in each case.
As to `COc1cc(OC)cc(-c2ccccc2)c1`, the IC50 in data set [2], in data set [3], in data set [4] and in data set [5] was > 10 µM each time.
As to `COc1cc(-c2ccccc2)cc(OC)c1O` [AUCUPARIN], the IC50 in data set [2], in data set [3], in data set [4] and in data set [5] was > 10 µM in each case.
In the case of `COc1cc(-c2ccccc2)cc(Oc2c(OC)cc([C@@H](O)[C@H](O)CO)cc2OC)c1O` [BERBEKORIN A], the IC50 in data set [2] was determined as 7 µM; in data set [4], 4.4 µM; in data set [5], 8.2 µM. In data set [6], the Activity result was “Toxic”.
For the molecule `COc1cc2c(oc3ccccc32)c(OC)c1O` [ERIOBOFURAN], the IC50 in data set [2], in data set [3], in data set [4] and in data set [5] was > 10 µM throughout.
Take `COc1cc(-c2ccccc2)cc(OC)c1OC` [METHOXY AUCUPARIN]: the IC50 in data set [1] is 21.9 µM; in data set [2] it was > 10 µM; in data set [3], > 10 µM; in data set [4], > 10 µM; in data set [5] it was > 10 µM.

Source of the values: ChEMBL document CHEMBL1154340, “Biphenyls from Berberis koreana” (J Nat Prod, 2009).
